Results from different studies.
Protocols differ between the studies behind these lines.
Target: Mitogen-activated protein kinase 8 (MAPK8, Homo sapiens, UniProt P45983)

C[C@@H]1CN(c2cc(-c3nn(C)c4ccc(OC5(C)CC5)cc34)ncn2)C[C@H](C)O1
remaining binding (cell-free assay; competition with immobilised ligand; 1 µM): 82%

COc1cc2c(N3CCN(C(=O)Nc4ccc(OC(C)C)cc4)CC3)ncnc2cc1OCCCN1CCCCC1
remaining signal (cell-free assay; 0.5 µM): 105%

FC(F)c1nc2ccccc2n1-c1nc(N2CCOCC2)nc(N2CCOCC2)n1
remaining activity (enzyme activity; inhibitor; 10 µM): 93%

CC/C(=N\NC(=O)NCc1cccc(O)c1)c1ccc(O)c(C)c1O
inhibition (enzyme activity; inhibitor; 0.1 µM): -2.4%

N#CCCc1ccc2c(c1)-c1[nH]c3ccc([N+](=O)[O-])cc3c1CC(=O)N2
remaining signal (cell-free assay; 0.5 µM): 93.1%

CN(c1ccnc(CNc2nc(Nc3ccc4c(c3)CC(=O)N4)ncc2C(F)(F)F)n1)S(C)(=O)=O
remaining binding (cell-free assay; competition with immobilised ligand; 1 µM): 65%

N#CC1c2c([nH]c3c(Cl)c(Cl)ccc23)C(=O)NC12CCCCC2 (racemic)
ΔTm (thermal stability; DSF; 10 µM): 1.8 °C

COc1cc(Cl)c(C(=O)N[C@@H](CN[C@H]2CC[C@@H](N)CC2)Cc2ccc(C#N)cc2)cc1-c1ccc(CN[C@H](C)c2ccc(C)cc2)o1
remaining activity (enzyme activity; inhibitor; 1 µM): 100%

Cn1c2c(c3ccc(Cl)c(Cl)c31)C(C#N)C1(CCCC1)NC2=O (centres unmarked)
ΔTm (thermal stability; DSF; 10 µM): 0.6 °C

N#Cc1c(NC(=O)c2cccc3ccccc23)sc2c1CCCC2
remaining signal (cell-free assay; 0.5 µM): 87.3%

CC(C)(O)[C@H]1CC[C@H](Nc2ccc3ncc(-c4cccc(C(F)(F)F)c4)n3n2)CC1
remaining activity (enzyme activity; inhibitor; 1 µM): 107%

FC(F)(F)Oc1cccc(-c2cnc3ccc(-c4ccncc4)nn23)c1
activity vs control (enzyme activity; inhibitor; radiometric; 5 µM): 90%

CC(C)(C)C(=O)c1sc(NC2CCCCC2)nc1N
remaining activity (enzyme activity; inhibitor; 10 µM): 98%

CCCS(=O)(=O)Nc1ccc(F)c(C(=O)c2c[nH]c3ncc(-c4ccc(Cl)cc4)cc23)c1F
inhibition (enzyme activity; inhibitor; 1 µM): < 10%

COc1ccc2c(c1)O[C@H](c1ccc(OC)c(OC)c1)C[C@@H]2NC(=O)C1(c2ccc3c(c2)OC(F)(F)O3)CC1
remaining binding (cell-free assay; competition with immobilised ligand; 1 µM): 96%

Nc1nc(Nc2ccccc2)sc1C(=O)c1c(F)cccc1F
remaining activity (enzyme activity; inhibitor; 10 µM): 75%

C=CC(=O)Nc1cc(Nc2nccc(Nc3cc(Cl)c(F)cc3C(C)(C)O)n2)c(OC)cc1N1CC[C@@H](N(C)C)C1
inhibition (enzyme activity; inhibitor; 1 µM): -3%

CC(C)(C)c1nc(-c2cccc(NS(=O)(=O)c3c(F)cccc3F)c2F)c(-c2ccnc(N)n2)s1
remaining activity (enzyme activity; inhibitor; radiometric; 1 µM): 89%

Nc1ncnc2occ(-c3ccc(NC(=O)Nc4cc(C(F)(F)F)ccc4F)cc3)c12
remaining signal (cell-free assay; inhibitor; 20 µM): 11%

CNCc1ccc(-c2cc(-c3nc(-c4ccc(S(=O)(=O)C(C)C)cc4)cnc3N)on2)cc1
inhibition (enzyme activity; inhibitor; 0.4 µM): 6%

COc1cc(-c2cc(-c3ccc(N4CCNCC4)cc3)cnc2C)cc(OC)c1OC
inhibition (enzyme activity; inhibitor; 0.1 µM): 0%

Cc1cc(NC(=O)c2cccc(S(F)(F)(F)(F)F)c2)cc(-n2ccn3nc(-c4cccnc4)cc23)c1
remaining binding (cell-free assay; competition with immobilised ligand; 1 µM): 55.9%

CN1CCC2(CC1)NC(=O)c1c(c3ccc(Cl)c(Cl)c3n1C)C2C#N (racemic)
ΔTm (thermal stability; DSF; 10 µM): 0 °C

COc1cc(Nc2cnc(C#N)c(O[C@H](C)CN(C)C)n2)ncc1-c1cnn(C)c1
remaining activity (enzyme activity; inhibitor; radiometric; 10 µM): 93%

O=C1NC(=O)c2cc(Nc3ccc(F)cc3)c(Nc3ccc(F)cc3)cc21
remaining signal (cell-free assay; 0.5 µM): 91.4%

CN(C)C1CCN(CC#Cc2nn(C3CCCC3)c3nc(NCc4ccccc4)ncc23)C1 (centres unmarked)
inhibition (enzyme activity; inhibitor; FRET; 1 µM): 5%

O=C(Nc1cnn(-c2csc(C(=O)NC3COC3)c2)c1)Nc1ccccc1Cl
remaining activity (enzyme activity; inhibitor; 5 µM): 57.6%

CC1=C(C#N)[C@@H](c2ccc3[nH]nc(C)c3c2)C(C#N)=C(c2ccc(Cl)cc2)N1
remaining binding (cell-free assay; competition with immobilised ligand; 1 µM): 65.2%

Cc1ccc(NC(=O)c2ccc(C)c(C(F)(F)F)c2)cc1C#Cc1nn(C2CCC(O)CC2)c2ncnc(N)c12 (centres unmarked)
remaining signal (cell-free assay; 10 µM): 35%

CCOCCn1cc(C(=O)Nc2ccc(-n3nc(-c4cccnc4)cc3C(F)(F)F)cn2)ccc1=O
remaining binding (cell-free assay; competition with immobilised ligand; 1 µM): 72%

CCC1(CC)NC(=O)c2c(c3ccc(Cl)c(Cl)c3n2C)C1C#N (centres unmarked)
ΔTm (thermal stability; DSF; 10 µM): 0.3 °C

CC1=C(C#N)C(c2ccc3c(c2)c(NC(=O)c2ccccc2C)nn3C)C(C#N)=C(C)N1
remaining binding (cell-free assay; competition with immobilised ligand; 1 µM): 88%

COc1cc2ncnc(Nc3ccc(Oc4ccccc4)cc3C)c2cc1OC
inhibition (enzyme activity; inhibitor; 1 µM): 1%

O=C(Nc1ccc(Oc2ccc(F)cc2)cc1)N1CCc2ncccc2[C@H]1c1ccc(F)cc1
remaining binding (cell-free assay; competition with immobilised ligand; 1 µM): 91%

Cn1c2c(Cl)c(Cl)ccc2c2cn[nH]c(=O)c21
ΔTm (thermal stability; DSF; 10 µM): -0.3 °C
